Test results from PubChem BioAssay AID1296 (Columbia University Molecular Screening Center, 2008).
Screen size: about 130,000 compounds; about 1,000 (0.77%) were called active. Inconclusive results (about 1%) are left out.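 The calls were made as follows: active = activation at 2 µM above a set limit, confirmed on inspection of the cell images; inconclusive = above the set limit but not confirmed on image inspection; inactive = the rest.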 For the sample, actives were picked, then their nearest neighbours and some compounds at random.

experiment: insulin gene promoter stimulation in islet cells – imaging, TRM-6 cells (human fetal islet line), eGFP reporter, cell count, primary screen (AID 1296;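 as to activation: share of cells whose green reporter signal exceeds an intensity cutoff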); conditions: at 2 µM; activation: stronger effect = higher value, plate-scaled: unstimulated 0, stimulated control 100; normalized cell count: measured here: cell count (toxicity)
In short: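 test system = TRM-6 insulin promoter–eGFP reporter cells | benchmarks = stimulated versus unstimulated wells as plate controls | read-out basis = percent cells above green-intensity threshold, converted to percent activation versus plate controls | detection = fixed-cell fluorescence microscopy, eGFP plus Hoechst | incubation = tamoxifen pre-incubation 15 h overnight, then compound exposure 48 h at 37 °C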

SMILES | activation | normalized cell count [%]
Cc1c(C(=O)N2CCOCC2)[nH]c2ccc(OCc3ccccc3)cc12 | 104% (active) | 126
O=C(Nc1ccncc1)c1c(F)cccc1F | -5.26% (inactive) | 90.9
COc1ccc(C)cc1NC(=O)CSc1ccc(Cl)cc1 | -5.56% (inactive) | 93.7
Cc1ccc(S(=O)(=O)c2ccc(Cl)cc2)cc1S(=O)(=O)NC(C(=O)O)C(C)C (stereo not drawn) | 3.85% (inactive) | 127
C=CCN(c1ccc(C(=O)Nc2cc(C)cc(C)c2)cc1)S(C)(=O)=O | 8.11% (inactive) | 119
Cc1ccc(OC(=O)c2cc3ccccc3o2)cc1 | 79.3% (active) | 174
O=C(Nc1ccccc1)OCc1cn(-c2ccc(Cl)cc2)nn1 | 6.06% (inactive) | 118
CCCN1CC=C2C(C#N)=C(N)C(C#N)(C#N)C(c3cc(OC)ccc3OC)C2C1 (stereo not drawn) | 178% (active) | 123
CCN1/C(=C/c2ccc3ccc(C)cc3[n+]2CC)Sc2ccccc21 | 567% (active) | 10.5
Cc1cccc(C(=O)Nc2ccc(CC(=O)O)cc2)c1 | 226% (inactive) | 56.2
CS(=O)(=O)N(Cc1ccccc1)c1ccc(C(=O)NN=C2CCCCCC2)cc1 | -6.9% (inactive) | 150
OCCNCCOc1ccc(Cl)c(Cl)c1 | -3.85% (inactive) | 86.5
COC(=O)Cc1c(O)ccn(Cc2cccc(C(F)(F)F)c2)c1=O | 2.86% (inactive) | 159
C=CCn1c(CCc2ccc(OC(C)C)cc2)n[nH]c1=S | 0% (inactive) | 117
CCOc1ccc(S(=O)(=O)Nc2ccncc2)c(C)c1C | -72.7% (inactive) | 133
COc1cc(NS(=O)(=O)c2ccc(N=Cc3c(C)[nH]n(-c4ccccc4)c3=O)cc2)nc(OC)n1 | 3.7% (inactive) | 98.8
COc1cc(NC(=O)Nc2ccc(C)cc2)cc([N+](=O)[O-])c1 | -6.45% (inactive) | 133
CN(CC(=O)NC1CCCC1)S(=O)(=O)c1cnc[nH]1 | -7.14% (inactive) | 85
Cc1ccccc1OCCOc1ccc([N+](=O)[O-])cc1/C=N/n1cnnc1 | 107% (inactive) | 5.92
COC(=O)c1cc(C(=O)CSc2nc(C)cc(C)n2)ccc1O | -5.56% (inactive) | 111
O=C(c1ccc(Cl)c([N+](=O)[O-])c1)N1CCN(c2ccccc2)CC1 | 4.35% (inactive) | 49.2
O=C(NNc1ncnc2c1cnn2-c1ccccc1)c1ccco1 | 500% (active) | 142

SMILES | activation | normalized cell count [%]
COc1ccccc1-c1nc(SC)n[nH]1 | -5.26% (inactive) | 131
Cc1nn2c3cc(N4CCOCC4)ccc3nc2c2ccccc12 | 63.5% (inactive) | 79.7
Cc1cccc(NC(=O)COc2ccccc2C)n1 | 406% (active) | 56.6
Cc1nc(NC(=O)C2CCCCC2)sc1C | 0% (inactive) | 50
Cc1ccc(N/N=C2\COC(C)(C)CC2=O)cc1 | 7.14% (inactive) | 67.8
COc1ccc(C(=O)N/N=c2\oc3ccccc3cc2C(N)=O)cc1 | 0% (inactive) | 70.8
O=C(CCCN1C(=O)/C(=C/c2ccco2)SC1=S)Nc1ccccc1 | 0% (inactive) | 158
C/C(=N\NC(=O)c1ccc(NS(=O)(=O)c2cccs2)cc1)c1ccc2ccccc2c1 | 157% (inactive) | 72.7
Cc1ccc(O)c(-c2cc(C(=O)NCc3ccccc3)[nH]n2)c1 | -7.14% (inactive) | 81.6
O=C(CSc1nnc(-c2ccoc2)o1)N1CCOCC1 | -9.09% (inactive) | 105
Cc1ccc(-c2noc(CSc3nnc(-c4ccccc4)n3C)n2)cc1 | -8.33% (inactive) | 65.9
O=C(NCc1ccco1)c1nn2cccnc2c1Cl | 0% (inactive) | 126
COC(=O)c1[nH]c2ccccc2c1NC(=O)CN1CCCc2ccccc21 | 209% (active) | 75.4
O=C(CN1C(=O)CCC1=O)Nc1ccc(S(=O)(=O)N2CCOCC2)cc1 | -10% (inactive) | 72.6
COc1cc(NC(=O)CSc2nnc3ccc(-c4ccncc4)nn23)cc(OC)c1 | -5.26% (inactive) | 108
CC(C)(C)NC(=O)CN(C(=O)c1ccc(Cl)nc1)c1cccc2ccccc12 | 108% (inactive) | 93
O=C(CN(c1cccc(Cl)c1)S(=O)(=O)c1ccccc1)NN=C1CCCC1 | -5.88% (inactive) | 82.1
CCOC(=O)N1CCN(C(=O)COc2ccc(Cl)cc2C)CC1 | 193% (inactive) | 63.4
COc1ccc(OC)c(CNC(=O)c2cc(=O)[nH]c3ccc(S(=O)(=O)N4CCCC4)cc23)c1 | 0% (inactive) | 73.7
Cc1cc(C)c2c(n1)nn1c(N3CCN(c4cccc(Cl)c4)CC3)cc(C)nc21 | 141% (inactive) | 99.8
COCCNC(=S)c1ccc(OC)cc1 | 433% (active) | 62.5
CCC1SC(CC)C(=O)N(CC(=O)NC2CCCCC2)C1=O (stereo not drawn) | -8.33% (inactive) | 80.9
